In ChEMBL document CHEMBL1138353, “Facile stereospecific synthesis and biological evaluation of (S)- and (R)-2-amino-2-methyl-4-[123I]iodo-3-(E)-butenoic acid for brain tumor imaging with single photon emission computerized tomography” (J Med Chem, 2007):

Columns and labels:
Bone [1] = assay: Biodistribution in 9L cells bearing Fischer 344 rat bone at 15 to 30 uCi, iv after 30 mins; type: ADME, organism-based, Bone element; conditions: in vivo, 0.5 h
Summary of the method: (§1)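 Male Fischer 344 rats (125–175 g) bearing intracranial 9L gliosarcoma implants; radioiodinated tracer (123I for S, 131I for R) purified in saline, given intravenously. Tissues harvested at 30, 60 or 120 min, radioactivity expressed as %ID/g (thyroid per organ). Groups: S study 5 rats per time; R study 5 at 30 min, 4 at 60 and 120 min.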

Brain [2] = assay: Biodistribution in 9L cells bearing Fischer 344 rat brain at 15 to 30 uCi, iv after 60 mins; type: ADME, organism-based; conditions: in vivo, 1 h; summary of the method: as §1
Kidney [3] = assay: Biodistribution in 9L cells bearing Fischer 344 rat kidney at 15 to 30 uCi, iv after 30 mins; type: ADME, organism-based; conditions: in vivo, 0.5 h; summary of the method: as §1
Brain [4] = assay: Biodistribution in 9L cells bearing Fischer 344 rat brain at 15 to 30 uCi, iv after 30 mins; type: ADME, organism-based; conditions: in vivo, 0.5 h; summary of the method: as §1
Heart [5] = assay: Biodistribution in 9L cells bearing Fischer 344 rat heart at 15 to 30 uCi, iv after 30 mins; type: ADME, organism-based; conditions: in vivo, 0.5 h; summary of the method: as §1
Muscle tissue [6] = assay: Biodistribution in 9L cells bearing Fischer 344 rat muscle at 15 to 30 uCi, iv after 120 mins; type: ADME, organism-based; conditions: in vivo, 2 h; summary of the method: as §1
Testes [7] = assay: Biodistribution in 9L cells bearing Fischer 344 rat testes at 15 to 30 uCi, iv after 60 mins; type: ADME, organism-based, Testis; conditions: in vivo, 1 h; summary of the method: as §1
Pancreas [8] = assay: Biodistribution in 9L cells bearing Fischer 344 rat pancreas at 15 to 30 uCi, iv after 60 mins; type: ADME, organism-based; conditions: in vivo, 1 h; summary of the method: as §1
Liver [9] = assay: Biodistribution in 9L cells bearing Fischer 344 rat liver at 15 to 30 uCi, iv after 30 mins; type: ADME, organism-based; conditions: in vivo, 0.5 h; summary of the method: as §1
Spleen [10] = assay: Biodistribution in 9L cells bearing Fischer 344 rat spleen at 15 to 30 uCi, iv after 120 mins; type: ADME, organism-based; conditions: in vivo, 2 h; summary of the method: as §1
Lung [11] = assay: Biodistribution in 9L cells bearing Fischer 344 rat lung at 15 to 30 uCi, iv after 60 mins; type: ADME, organism-based; conditions: in vivo, 1 h; summary of the method: as §1
Pancreas [12] = assay: Biodistribution in 9L cells bearing Fischer 344 rat pancreas at 15 to 30 uCi, iv after 120 mins; type: ADME, organism-based; conditions: in vivo, 2 h; summary of the method: as §1
Rattus norvegicus [13] = assay: Biodistribution in 9L cells bearing Fischer 344 rat tumor at 15 to 30 uCi, iv after 30 mins; type: ADME, organism-based, Neoplasm; conditions: in vivo, 0.5 h; summary of the method: as §1
Spleen [14] = assay: Biodistribution in 9L cells bearing Fischer 344 rat spleen at 15 to 30 uCi, iv after 60 mins; type: ADME, organism-based; conditions: in vivo, 1 h; summary of the method: as §1
Spleen [15] = assay: Biodistribution in 9L cells bearing Fischer 344 rat spleen at 15 to 30 uCi, iv after 30 mins; type: ADME, organism-based; conditions: in vivo, 0.5 h; summary of the method: as §1
Muscle tissue [16] = assay: Biodistribution in 9L cells bearing Fischer 344 rat muscle at 15 to 30 uCi, iv after 60 mins; type: ADME, organism-based; conditions: in vivo, 1 h; summary of the method: as §1
9L [17] = assay: Drug uptake per 10^6 cells in rat 9L cells after 30 mins assessed as uptake inhibition in presence of 2-aminobicyclo[2.2.1]-heptane-2-carboxylic acid relative to control; type: ADME, cell-based; design: scale not given: the % may be the effect or the level left; conditions: 0.5 h
Summary of the method: (§2)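 Cultured rat 9L gliosarcoma cells incubated 30 min with 131I-labelled tracer, with or without A-type inhibitor N-MeAIB or L-type inhibitor BCH. Uptake expressed as percent of initial dose per 1 × 10^6 cells, normalized for dose and cell number. Inhibition compared to control by one-way ANOVA; SD shown.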

Nucleic Acid [18] = assay: Ratio of drug level in tumor to brain in 9L cells bearing Fischer 344 rat at 15 to 30 uCi, iv after 120 mins; type: ADME, organism-based; conditions: in vivo, 2 h
Summary of the method: (§3)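 Intracranial 9L gliosarcoma in male Fischer 344 rats (125–175 g). The 123I-labelled (S) or 131I-labelled (R) tracer was given iv in saline. Tumor and normal brain %ID/g were measured at 30, 60 or 120 min, and the ratio was taken from these. Groups were 5 per time for S, and 5/4/4 for R.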

Blood [19] = assay: Biodistribution in 9L cells bearing Fischer 344 rat blood at 15 to 30 uCi, iv after 120 mins; type: ADME, organism-based; conditions: in vivo, 2 h; summary of the method: as §1
Liver [20] = assay: Biodistribution in 9L cells bearing Fischer 344 rat liver at 15 to 30 uCi, iv after 60 mins; type: ADME, organism-based; conditions: in vivo, 1 h; summary of the method: as §1
Pancreas [21] = assay: Biodistribution in 9L cells bearing Fischer 344 rat pancreas at 15 to 30 uCi, iv after 30 mins; type: ADME, organism-based; conditions: in vivo, 0.5 h; summary of the method: as §1
Liver [22] = assay: Biodistribution in 9L cells bearing Fischer 344 rat liver at 15 to 30 uCi, iv after 120 mins; type: ADME, organism-based; conditions: in vivo, 2 h; summary of the method: as §1
Lung [23] = assay: Biodistribution in 9L cells bearing Fischer 344 rat lung at 15 to 30 uCi, iv after 30 mins; type: ADME, organism-based; conditions: in vivo, 0.5 h; summary of the method: as §1
Bone [24] = assay: Biodistribution in 9L cells bearing Fischer 344 rat bone at 15 to 30 uCi, iv after 60 mins; type: ADME, organism-based, Bone element; conditions: in vivo, 1 h; summary of the method: as §1
Rattus norvegicus [25] = assay: Biodistribution in 9L cells bearing Fischer 344 rat tumor at 15 to 30 uCi, iv after 120 mins; type: ADME, organism-based, Neoplasm; conditions: in vivo, 2 h; summary of the method: as §1
Kidney [26] = assay: Biodistribution in 9L cells bearing Fischer 344 rat kidney at 15 to 30 uCi, iv after 60 mins; type: ADME, organism-based; conditions: in vivo, 1 h; summary of the method: as §1
Heart [27] = assay: Biodistribution in 9L cells bearing Fischer 344 rat heart at 15 to 30 uCi, iv after 120 mins; type: ADME, organism-based; conditions: in vivo, 2 h; summary of the method: as §1
Bone [28] = assay: Biodistribution in 9L cells bearing Fischer 344 rat bone at 15 to 30 uCi, iv after 120 mins; type: ADME, organism-based, Bone element; conditions: in vivo, 2 h; summary of the method: as §1
Heart [29] = assay: Biodistribution in 9L cells bearing Fischer 344 rat heart at 15 to 30 uCi, iv after 60 mins; type: ADME, organism-based; conditions: in vivo, 1 h; summary of the method: as §1
Kidney [30] = assay: Biodistribution in 9L cells bearing Fischer 344 rat kidney at 15 to 30 uCi, iv after 120 mins; type: ADME, organism-based; conditions: in vivo, 2 h; summary of the method: as §1
Nucleic Acid [31] = assay: Ratio of drug level in tumor to brain in 9L cells bearing Fischer 344 rat at 15 to 30 uCi, iv after 30 mins; type: ADME, organism-based; conditions: in vivo, 0.5 h; summary of the method: as §3
9L [32] = assay: Drug uptake per 10^6 cells in rat 9L cells after 30 mins; type: ADME, cell-based; conditions: 0.5 h; summary of the method: as §2
Blood [33] = assay: Biodistribution in 9L cells bearing Fischer 344 rat blood at 15 to 30 uCi, iv after 30 mins; type: ADME, organism-based; conditions: in vivo, 0.5 h; summary of the method: as §1
Thyroid gland [34] = assay: Biodistribution in 9L cells bearing Fischer 344 rat thyroid at 15 to 30 uCi, iv after 120 mins; type: ADME, organism-based; conditions: in vivo, 2 h; summary of the method: as §1
Brain [35] = assay: Biodistribution in 9L cells bearing Fischer 344 rat brain at 15 to 30 uCi, iv after 120 mins; type: ADME, organism-based; conditions: in vivo, 2 h; summary of the method: as §1
Thyroid gland [36] = assay: Biodistribution in 9L cells bearing Fischer 344 rat thyroid at 15 to 30 uCi, iv after 60 mins; type: ADME, organism-based; conditions: in vivo, 1 h; summary of the method: as §1
Lung [37] = assay: Biodistribution in 9L cells bearing Fischer 344 rat lung at 15 to 30 uCi, iv after 120 mins; type: ADME, organism-based; conditions: in vivo, 2 h; summary of the method: as §1
Muscle tissue [38] = assay: Biodistribution in 9L cells bearing Fischer 344 rat muscle at 15 to 30 uCi, iv after 30 mins; type: ADME, organism-based; conditions: in vivo, 0.5 h; summary of the method: as §1
Testes [39] = assay: Biodistribution in 9L cells bearing Fischer 344 rat testes at 15 to 30 uCi, iv after 120 mins; type: ADME, organism-based, Testis; conditions: in vivo, 2 h; summary of the method: as §1
Thyroid gland [40] = assay: Biodistribution in 9L cells bearing Fischer 344 rat thyroid at 15 to 30 uCi, iv after 30 mins; type: ADME, organism-based; conditions: in vivo, 0.5 h; summary of the method: as §1
Testes [41] = assay: Biodistribution in 9L cells bearing Fischer 344 rat testes at 15 to 30 uCi, iv after 30 mins; type: ADME, organism-based, Testis; conditions: in vivo, 0.5 h; summary of the method: as §1
Blood [42] = assay: Biodistribution in 9L cells bearing Fischer 344 rat blood at 15 to 30 uCi, iv after 60 mins; type: ADME, organism-based; conditions: in vivo, 1 h; summary of the method: as §1
Rattus norvegicus [43] = assay: Biodistribution in 9L cells bearing Fischer 344 rat tumor at 15 to 30 uCi, iv after 60 mins; type: ADME, organism-based, Neoplasm; conditions: in vivo, 1 h; summary of the method: as §1
Nucleic Acid [44] = assay: Ratio of drug level in tumor to brain in 9L cells bearing Fischer 344 rat at 15 to 30 uCi, iv after 60 mins; type: ADME, organism-based; conditions: in vivo, 1 h; summary of the method: as §3

## C[C@@](N)(/C=C/[131I])C(=O)O
Bone [1]
  Drug uptake: 0.13 % ID/g
Brain [2]
  Drug uptake: 0.066 % ID/g
Kidney [3]
  Drug uptake: 2.91 % ID/g
Brain [4]
  Drug uptake: 0.018 % ID/g
Heart [5]
  Drug uptake: 0.19 % ID/g
Muscle tissue [6]
  Drug uptake: 0.26 % ID/g
Testes [7]
  Drug uptake: 0.26 % ID/g
Pancreas [8]
  Drug uptake: 1.86 % ID/g
Liver [9]
  Drug uptake: 0.31 % ID/g
Spleen [10]
  Drug uptake: 0.31 % ID/g
Lung [11]
  Drug uptake: 0.65 % ID/g
Pancreas [12]
  Drug uptake: 0.78 % ID/g
Rattus norvegicus [13]
  Drug uptake: 0.19 % ID/g
Spleen [14]
  Drug uptake: 0.5 % ID/g
Spleen [15]
  Drug uptake: 0.3 % ID/g
Muscle tissue [16]
  Drug uptake: 0.4 % ID/g
9L [17]
  Activity: 57%
Nucleic Acid [18]
  Ratio: 7.6
Blood [19]
  Drug uptake: 0.56 % ID/g
Liver [20]
  Drug uptake: 0.6 % ID/g
Pancreas [21]
  Drug uptake: 1.21 % ID/g
Liver [22]
  Drug uptake: 0.37 % ID/g
Lung [23]
  Drug uptake: 0.27 % ID/g
Bone [24]
  Drug uptake: 0.34 % ID/g
Rattus norvegicus [25]
  Drug uptake: 0.39 % ID/g
Kidney [26]
  Drug uptake: 3.43 % ID/g
Heart [27]
  Drug uptake: 0.34 % ID/g
Bone [28]
  Drug uptake: 0.26 % ID/g
Heart [29]
  Drug uptake: 0.43 % ID/g
Kidney [30]
  Drug uptake: 1.76 % ID/g
Nucleic Acid [31]
  Ratio: 10
9L [32]
  Drug uptake: 0.07 %ID
Blood [33]
  Drug uptake: 0.22 % ID/g
Thyroid gland [34]
  Drug uptake: 0.36 %ID/organ
Brain [35]
  Drug uptake: 0.051 % ID/g
Thyroid gland [36]
  Drug uptake: 0.25 %ID/organ
Lung [37]
  Drug uptake: 0.45 % ID/g
Muscle tissue [38]
  Drug uptake: 0.26 % ID/g
Testes [39]
  Drug uptake: 0.23 % ID/g
Thyroid gland [40]
  Drug uptake: 0.08 %ID/organ
Testes [41]
  Drug uptake: 0.09 % ID/g
Blood [42]
  Drug uptake: 0.69 % ID/g
Rattus norvegicus [43]
  Drug uptake: 0.51 % ID/g
Nucleic Acid [44]
  Ratio: 7.7
